Assays:
[1] = biological target: Mitogen-activated protein kinase 14 (Mus musculus, UniProt P47811); assay: Inhibitory activity against murine p38-alpha MAPK
In short: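 Kinase assay with phosphorylated His-tagged p38α MAP kinase of murine origin (10 ng/well). Substrate was immobilised GST-ATF-2, with 120 µM cold ATP present. Result expressed as IC50 (nM).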

Mus musculus = assay: Inhibition of LPS-induced TNFalpha release in mouse at 20 mg/kg, po; format: functional; settings: OF1
In short: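 Female OF1 mice, eight weeks old, given compound orally by gavage as a DMSO/cornoil solution at 20 mg/kg. One hour after dosing, LPS (20 mg/kg) injected iv to stimulate TNF-α release into plasma. Blood collected one hour later; plasma TNF-α measured by mouse-specific ELISA; reported as % inhibition.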

Rattus norvegicus [2] = assay: Inhibition of adjuvant-induced arthritis in rat at 25 mg/kg, po; format: functional; settings: Wistar
In short: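 Female Wistar rats immunized with Mycobacterium tuberculosis on day 0. Compound dosed orally at 25 mg/kg twice daily from day 14 to day 20. Joint swelling measured on day 20; paw swelling inhibition expressed as %.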

[3] = Cmax in rat administered at 1 mg/kg, po; format: ADME, organism-based; set-up: dose 1 mg/kg, route oral; settings: in vivo
[4] = Half life in rat; format: ADME, organism-based; settings: in vivo
[5] = Oral bioavailability in rat; format: ADME, organism-based; settings: in vivo
[6] = biological target: Mast/stem cell growth factor receptor Kit (Homo sapiens) (UniProt P10721); assay: Inhibition of c-Kit at 10 uM
[7] = biological target: T1, Fibroblast growth factor receptor (Homo sapiens, UniProt P22607+P11362+P22455+P21802); assay: Inhibition of FGFR at 10 uM; format: protein assay
Rattus norvegicus [8] = assay: Inhibition of collagen-induced arthritis in rat at 10 mg/kg, po; format: functional
In short: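 Collagen-induced arthritis in rats. Compounds given orally once daily (q.d.) for 10 days; swelling inhibition recorded.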

[9] = biological target: T2, Receptor tyrosine-protein kinase erbB-2 (Homo sapiens, UniProt P04626); assay: Inhibition of HER2 at 10 uM
T2 sequence (P04626 whole entry): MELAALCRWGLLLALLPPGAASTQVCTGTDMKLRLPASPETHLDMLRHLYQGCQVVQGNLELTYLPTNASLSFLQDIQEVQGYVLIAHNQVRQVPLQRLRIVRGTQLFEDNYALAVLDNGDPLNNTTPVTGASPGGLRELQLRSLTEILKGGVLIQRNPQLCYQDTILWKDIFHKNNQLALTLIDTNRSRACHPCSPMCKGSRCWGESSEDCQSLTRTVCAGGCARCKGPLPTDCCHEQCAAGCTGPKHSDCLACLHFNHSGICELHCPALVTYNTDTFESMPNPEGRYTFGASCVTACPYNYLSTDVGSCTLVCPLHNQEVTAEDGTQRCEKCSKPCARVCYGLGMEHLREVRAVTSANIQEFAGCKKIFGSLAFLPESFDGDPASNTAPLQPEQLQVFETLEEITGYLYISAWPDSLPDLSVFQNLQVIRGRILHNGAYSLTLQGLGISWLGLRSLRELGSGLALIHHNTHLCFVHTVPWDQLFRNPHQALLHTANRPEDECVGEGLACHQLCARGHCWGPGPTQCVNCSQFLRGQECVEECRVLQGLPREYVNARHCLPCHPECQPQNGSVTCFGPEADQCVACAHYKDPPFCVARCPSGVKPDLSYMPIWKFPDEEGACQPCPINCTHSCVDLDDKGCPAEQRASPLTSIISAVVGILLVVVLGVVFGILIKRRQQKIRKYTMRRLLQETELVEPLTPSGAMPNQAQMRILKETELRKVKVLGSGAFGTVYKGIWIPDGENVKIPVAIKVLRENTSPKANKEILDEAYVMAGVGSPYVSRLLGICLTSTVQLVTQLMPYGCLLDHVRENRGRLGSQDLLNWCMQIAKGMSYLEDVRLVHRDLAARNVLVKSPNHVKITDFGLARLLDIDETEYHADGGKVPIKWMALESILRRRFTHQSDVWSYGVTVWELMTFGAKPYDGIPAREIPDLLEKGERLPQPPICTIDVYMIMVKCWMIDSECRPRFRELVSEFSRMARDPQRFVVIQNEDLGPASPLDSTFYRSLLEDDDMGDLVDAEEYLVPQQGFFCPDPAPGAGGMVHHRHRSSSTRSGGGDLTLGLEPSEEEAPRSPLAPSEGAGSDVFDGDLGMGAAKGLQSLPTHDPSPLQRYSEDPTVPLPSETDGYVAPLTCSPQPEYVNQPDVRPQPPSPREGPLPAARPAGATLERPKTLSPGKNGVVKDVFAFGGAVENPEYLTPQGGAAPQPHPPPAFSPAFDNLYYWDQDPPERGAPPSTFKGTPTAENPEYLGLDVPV

[10] = biological target: T3, Epidermal growth factor receptor (Homo sapiens, UniProt P00533); settings: 10 uM
T3 sequence (P00533 whole entry): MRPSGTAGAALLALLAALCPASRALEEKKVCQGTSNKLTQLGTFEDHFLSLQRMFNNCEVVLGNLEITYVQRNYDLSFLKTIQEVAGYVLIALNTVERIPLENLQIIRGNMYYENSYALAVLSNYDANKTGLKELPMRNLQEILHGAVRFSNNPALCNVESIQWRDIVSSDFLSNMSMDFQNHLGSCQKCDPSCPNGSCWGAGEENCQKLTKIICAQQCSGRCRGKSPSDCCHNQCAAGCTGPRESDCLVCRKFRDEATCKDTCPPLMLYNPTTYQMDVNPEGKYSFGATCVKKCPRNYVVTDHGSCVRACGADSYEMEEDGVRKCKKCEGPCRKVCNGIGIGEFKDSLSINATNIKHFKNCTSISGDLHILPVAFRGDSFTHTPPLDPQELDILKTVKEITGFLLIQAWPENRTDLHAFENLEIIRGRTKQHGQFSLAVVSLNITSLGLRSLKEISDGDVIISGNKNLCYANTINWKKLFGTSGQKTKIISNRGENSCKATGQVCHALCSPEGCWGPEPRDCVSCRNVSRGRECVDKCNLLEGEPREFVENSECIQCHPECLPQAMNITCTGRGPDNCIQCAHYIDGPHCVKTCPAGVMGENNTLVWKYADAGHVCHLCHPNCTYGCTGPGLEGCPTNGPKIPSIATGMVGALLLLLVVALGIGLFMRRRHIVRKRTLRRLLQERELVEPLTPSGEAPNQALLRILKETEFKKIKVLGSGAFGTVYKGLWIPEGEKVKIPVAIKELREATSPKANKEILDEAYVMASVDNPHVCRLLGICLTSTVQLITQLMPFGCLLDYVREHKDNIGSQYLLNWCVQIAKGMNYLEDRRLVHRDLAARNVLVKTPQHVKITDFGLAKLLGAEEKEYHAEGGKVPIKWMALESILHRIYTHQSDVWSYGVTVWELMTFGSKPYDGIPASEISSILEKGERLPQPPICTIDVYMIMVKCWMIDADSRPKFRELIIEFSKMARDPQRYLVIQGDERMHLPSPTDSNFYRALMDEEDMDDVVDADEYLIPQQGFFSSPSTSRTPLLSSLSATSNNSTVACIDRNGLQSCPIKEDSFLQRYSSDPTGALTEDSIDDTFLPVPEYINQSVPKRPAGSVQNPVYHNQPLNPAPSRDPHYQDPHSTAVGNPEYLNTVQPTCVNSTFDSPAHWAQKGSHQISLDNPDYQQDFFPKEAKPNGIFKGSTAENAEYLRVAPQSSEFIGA

[11] = biological target: Mitogen-activated protein kinase 9 (Homo sapiens, UniProt P45984); assay: Inhibitory activity against JNK2
Mitogen-activated protein kinase 9, sequence (P45984 whole entry): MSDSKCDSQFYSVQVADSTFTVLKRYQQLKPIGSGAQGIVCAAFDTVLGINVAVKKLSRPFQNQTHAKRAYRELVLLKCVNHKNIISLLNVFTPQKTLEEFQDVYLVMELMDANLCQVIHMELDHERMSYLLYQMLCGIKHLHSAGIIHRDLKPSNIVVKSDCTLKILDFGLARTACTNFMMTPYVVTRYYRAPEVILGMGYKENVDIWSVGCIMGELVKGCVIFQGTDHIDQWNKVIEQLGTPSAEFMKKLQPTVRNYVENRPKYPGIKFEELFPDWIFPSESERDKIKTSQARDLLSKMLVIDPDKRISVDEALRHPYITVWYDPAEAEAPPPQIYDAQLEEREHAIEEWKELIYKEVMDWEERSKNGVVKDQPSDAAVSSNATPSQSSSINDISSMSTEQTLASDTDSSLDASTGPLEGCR

[12] = biological target: Hepatocyte growth factor receptor (Homo sapiens, UniProt P08581); assay: Inhibitory activity against c-Met
[13] = biological target: Insulin-like growth factor 1 receptor (Homo sapiens) (UniProt P08069); assay: Inhibition of IGF1R at 10 uM
Insulin-like growth factor 1 receptor (Homo sapiens), sequence (P08069 31-736 limits assumed): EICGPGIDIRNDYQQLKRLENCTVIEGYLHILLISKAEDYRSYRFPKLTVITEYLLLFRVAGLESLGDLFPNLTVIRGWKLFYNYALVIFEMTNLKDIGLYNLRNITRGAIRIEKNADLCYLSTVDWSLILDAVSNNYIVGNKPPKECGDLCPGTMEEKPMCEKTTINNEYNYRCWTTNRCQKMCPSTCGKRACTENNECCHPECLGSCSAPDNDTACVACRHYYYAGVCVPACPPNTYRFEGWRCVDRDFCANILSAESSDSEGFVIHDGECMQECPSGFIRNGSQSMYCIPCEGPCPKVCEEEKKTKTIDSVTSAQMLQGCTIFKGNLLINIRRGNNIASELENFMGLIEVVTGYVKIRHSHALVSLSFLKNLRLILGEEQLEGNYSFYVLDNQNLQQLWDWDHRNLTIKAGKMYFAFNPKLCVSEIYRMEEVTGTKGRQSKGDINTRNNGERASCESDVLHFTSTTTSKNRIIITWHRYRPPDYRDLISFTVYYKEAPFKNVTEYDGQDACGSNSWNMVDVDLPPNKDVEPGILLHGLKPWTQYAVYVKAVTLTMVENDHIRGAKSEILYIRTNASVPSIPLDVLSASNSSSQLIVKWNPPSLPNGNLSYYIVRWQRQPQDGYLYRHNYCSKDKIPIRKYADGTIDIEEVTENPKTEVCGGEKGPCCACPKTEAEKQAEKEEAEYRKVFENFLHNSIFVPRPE
Insulin-like growth factor 1 receptor (Homo sapiens), sequence (P08069 741-1367 limits assumed): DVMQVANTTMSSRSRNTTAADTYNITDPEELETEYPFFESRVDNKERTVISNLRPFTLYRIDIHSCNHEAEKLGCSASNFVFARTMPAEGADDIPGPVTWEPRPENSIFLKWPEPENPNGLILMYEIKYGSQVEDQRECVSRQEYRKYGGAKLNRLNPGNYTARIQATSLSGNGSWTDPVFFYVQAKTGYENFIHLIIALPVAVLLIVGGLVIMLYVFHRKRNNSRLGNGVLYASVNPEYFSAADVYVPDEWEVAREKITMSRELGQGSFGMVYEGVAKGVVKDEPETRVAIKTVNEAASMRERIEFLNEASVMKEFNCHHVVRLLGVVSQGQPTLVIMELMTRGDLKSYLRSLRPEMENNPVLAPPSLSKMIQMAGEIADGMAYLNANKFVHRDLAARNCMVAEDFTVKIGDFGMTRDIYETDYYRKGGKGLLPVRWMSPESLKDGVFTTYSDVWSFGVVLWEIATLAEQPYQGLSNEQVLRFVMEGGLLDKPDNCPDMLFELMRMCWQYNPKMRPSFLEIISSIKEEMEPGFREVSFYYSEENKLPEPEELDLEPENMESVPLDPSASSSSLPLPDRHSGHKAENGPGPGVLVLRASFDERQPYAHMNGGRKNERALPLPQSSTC

[14] = biological target: RAF proto-oncogene serine/threonine-protein kinase (Homo sapiens) (UniProt P04049); assay: Inhibition of c-Raf at 10 uM
[15] = biological target: T3, Epidermal growth factor receptor; assay: Inhibitory activity against HER1
[16] = biological target: T1, Fibroblast growth factor receptor; assay: Inhibitory activity against FGFR; format: protein assay
[17] = AUC in rat; format: ADME, organism-based; settings: plasma
[18] = biological target: T2, Receptor tyrosine-protein kinase erbB-2; assay: Inhibitory activity against HER2
[19] = biological target: Cyclin-dependent kinase 1 (Homo sapiens) (UniProt P06493); assay: Inhibition of CDK1 at 10 uM
Cyclin-dependent kinase 1 (Homo sapiens), sequence (P06493 whole entry, looked up): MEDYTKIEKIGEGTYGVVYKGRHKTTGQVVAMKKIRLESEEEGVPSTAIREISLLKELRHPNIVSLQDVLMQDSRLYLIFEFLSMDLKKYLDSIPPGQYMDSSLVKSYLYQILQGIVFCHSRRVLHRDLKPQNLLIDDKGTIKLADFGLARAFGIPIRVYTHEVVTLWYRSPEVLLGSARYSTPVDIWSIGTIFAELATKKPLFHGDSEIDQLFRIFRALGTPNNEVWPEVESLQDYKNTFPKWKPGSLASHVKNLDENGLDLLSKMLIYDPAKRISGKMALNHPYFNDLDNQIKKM

Mitogen-activated protein kinase 14, sequence (P47811 whole entry): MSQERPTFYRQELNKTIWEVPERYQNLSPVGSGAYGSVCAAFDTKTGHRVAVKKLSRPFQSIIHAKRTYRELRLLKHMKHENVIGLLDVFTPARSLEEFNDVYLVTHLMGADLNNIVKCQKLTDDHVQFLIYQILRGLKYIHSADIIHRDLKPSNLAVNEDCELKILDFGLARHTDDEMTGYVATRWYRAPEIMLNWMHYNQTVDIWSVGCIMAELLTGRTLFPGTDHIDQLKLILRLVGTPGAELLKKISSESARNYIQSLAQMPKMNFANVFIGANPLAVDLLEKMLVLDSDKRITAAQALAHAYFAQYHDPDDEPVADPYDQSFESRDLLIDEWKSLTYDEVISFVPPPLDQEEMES

| Structure (SMILES) | IC50 [1] [nM] | inhibition in vivo at 20 mg/kg (Mus musculus) [%] | inhibition in vivo at 25 mg/kg (Rattus norvegicus [2]) [%] | bioavailability [5] [%] | further results |
| --- | --- | --- | --- | --- | --- |
| COc1ccc(CCCN(C)C)cc1-c1[nH]nc2nc(Nc3ccc(F)cc3F)ncc12 | 11 | 93 |  |  |  |
| COc1ccc(C#CCN(C)C)cc1-c1[nH]nc2nc(Nc3ccc(F)cc3F)ncc12 | 0.6 | 96 |  |  |  |
| COc1ccc(C#CC(C)(C)O)cc1-c1[nH]nc2nc(Nc3ccc(F)cc3F)ncc12 | 19 | 98 | 34 |  |  |
| COc1ccc(C(=O)O)cc1-c1[nH]nc2nc(Nc3ccc(F)cc3F)ccc12 | 200 |  |  |  |  |
| COc1ccc(C(=O)NC2CCOCC2)cc1-c1[nH]nc2nc(Nc3ccc(F)cc3F)ccc12 | 0.7 | 97 | 28 | 22 | Cmax [3]: 6 nM; half-life [4]: 1.4 h |
| COc1ccc(CNC2CCCC2)cc1-c1[nH]nc2nc(Nc3ccc(F)cc3F)ccc12 | 58 | 38 |  |  |  |
| COc1ccc(C#CC(C)(C)O)cc1-c1[nH]nc2nc(Nc3ccc(F)cc3F)cnc12 | 7 | 98 | 41 | 22 | Cmax [3]: 160 nM; inhibition [6]: 0%; inhibition [7]: -5%; inhibition in vivo at 10 mg/kg (Rattus norvegicus [8]): 57%; inhibition [9]: 0%; inhibition [10]: 0%; IC50 [11]: > 100000 nM |
| COc1ccc(C(=O)NC2CCCC2)cc1-c1[nH]nc2nc(Nc3ccc(F)cc3F)ccc12 | 5 | 97 | 34 | 26 | Cmax [3]: 6 nM; half-life [4]: 1.6 h |
| COc1ccc(CCC(C)(C)N)cc1-c1[nH]nc2nc(Nc3ccc(F)cc3F)cnc12 | 29 | 0 |  |  |  |
| COc1ccc(CCC(C)(C)O)cc1-c1[nH]nc2nc(Nc3ccc(F)cc3F)cnc12 | 21 | 94 |  |  |  |
| COc1ccc(CNC2CCOCC2)cc1-c1n[nH]c2nc(Nc3ccc(F)cc3F)ccc12 | 94 | 80 | 46 |  | inhibition in vivo at 10 mg/kg (Rattus norvegicus [8]): 10% |
| COc1ccc(C(=O)N2CCNCC2)cc1-c1[nH]nc2nc(Nc3ccc(F)cc3F)ccc12 | 280 | 3 |  |  |  |
| COc1ccc(CCC(C)(C)N)cc1-c1[nH]nc2nc(Nc3ccc(F)cc3F)ncc12 | 43 | 68 |  |  |  |
| COc1ccc(C#CC(C)(C)N)cc1-c1[nH]nc2nc(Nc3ccc(F)cc3F)ncc12 | 12 | 85 | 69 | 16 | IC50 [12]: 1500 nM; inhibition [13]: 0%; inhibition [14]: 0%; IC50 [15]: 5200 nM; inhibition in vivo at 10 mg/kg (Rattus norvegicus [8]): 75%; IC50 [16]: 10000 nM; AUC [17]: 512 ng·h/mL; IC50 [18]: 5000 nM; IC50 [11]: 8300 nM |
| COc1ccc(CCC(C)(C)N)cc1-c1[nH]nc2nc(Nc3ccc(F)cc3F)ccc12 | 33 | 78 | 9 | 20 | Cmax [3]: 11 nM |
| COc1ccc(C#CCN2CCN(C)CC2)cc1-c1[nH]nc2nc(Nc3ccc(F)cc3F)ncc12 | 0.9 | 96 |  |  |  |
| COc1ccc(C#CC(C)(C)N)cc1-c1[nH]nc2nc(Nc3ccc(F)cc3F)cnc12 | 10 | 98 | 37 | 9 | half-life [4]: 2.6 h |
| COc1ccc(C#CC(C)(C)N)cc1-c1[nH]nc2nc(Nc3ccc(F)cc3F)ccc12 | 20 | 98 | 49 | 95 | inhibition [19]: 0%; inhibition [13]: 0%; Cmax [3]: 52 nM; inhibition in vivo at 10 mg/kg (Rattus norvegicus [8]): 85%; AUC [17]: 422 ng·h/mL; IC50 [11]: 100000 nM |
| COc1ccc(CCCN2CCN(C)CC2)cc1-c1[nH]nc2nc(Nc3ccc(F)cc3F)ncc12 | 14 | 73 |  |  |  |
| COc1ccc(CCC(C)(C)O)cc1-c1[nH]nc2nc(Nc3ccc(F)cc3F)ncc12 | 47 | 98 | 36 |  |  |
